Laboratory results taken from ChEMBL document CHEMBL1132321, “Nucleosides and nucleotides. 185. Synthesis and biological activities of 4'alpha-C-branched-chain sugar pyrimidine nucleosides” (J Med Chem, 1999).

Tests used:
[1] = test system: KB; test: Cytotoxicity against KB cells.; format: functional, cell-based; details: Homo sapiens
[2] = test system: L1210; test: Cytotoxicity against L1210 cells.; format: functional, cell-based; details: Mus musculus
[3] = test system: Human alphaherpesvirus 1; test: Antiviral activity against Herpes simplex virus type-1 (HSV-1).; format: functional, organism-based
In short: (§1)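 Cell-protection read-out: HSV-1 Kos strain on MRC-5 cells, HSV-2 G strain on MRC-5 cells, HIV-1 IIIb strain on MT-4 cells. Cells infected at MOI 0.02, then immediately plated with serial compound dilutions. After 4 days of incubation at 36 °C, viable cells were counted by MTT. […].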

[4] = test system: Human immunodeficiency virus 1; test: (§2) Antiviral activity against Human immunodeficiency virus type-1; format: functional, organism-based; in short: as §1
[5] = test system: Human alphaherpesvirus 2; test: Antiviral activity against Herpes simplex virus type-2 (HSV-2).; format: functional, organism-based; in short: as §1
[6] = test system: Human immunodeficiency virus 1; test: as §2

Row | SMILES | IC50 [1] [µM] | IC50 [2] [µM] | EC50 [3] [µM] | IC50 [3] [µM] | EC50 [4] [µM] | IC50 [4] [µM] | EC50 [5] [µM] | IC50 [5] [µM] | EC50 [6] [µM]
1 | N#C[C@]1(CO)O[C@@H](n2ccc(=O)[nH]c2=O)[C@H](O)[C@@H]1O | > 350 | > 350 | – | – | – | – | – | – | –
2 | C=C[C@]1(CO)O[C@@H](n2ccc(N)nc2=O)C[C@@H]1O | > 350 | 21 | > 350 | > 350 | 0.0086 | 0.18 | > 350 | > 350 | –
3 | N#C[C@]1(CO)O[C@@H](n2ccc(N)nc2=O)[C@H](O)[C@@H]1O | > 350 | > 350 | – | – | – | – | – | – | –
4 | C#C[C@]1(CO)O[C@@H](n2ccc(=O)[nH]c2=O)[C@H](O)[C@@H]1O | > 350 | > 350 | – | – | – | – | – | – | –
5 | CC[C@]1(CO)O[C@@H](n2ccc(N)nc2=O)C[C@@H]1O | > 350 | 55 | > 350 | > 350 | 0.013 | 0.77 | > 350 | > 350 | –
6 | C#C[C@]1(CO)O[C@@H](n2ccc(N)nc2=O)C[C@@H]1O | – | – | 200 | > 350 | 0.0022 | 0.16 | > 350 | > 350 | –
7 | C[C@]1(CO)O[C@@H](n2ccc(N)nc2=O)C[C@@H]1O | > 350 | 0.16 | 3.1 | 260 | 0.062 | 0.062 | 0.58 | 260 | –
8 | Nc1ccn([C@H]2C[C@H](O)[C@@](/C=C/Cl)(CO)O2)c(=O)n1 | > 350 | 200 | > 350 | > 350 | 2.1 | 4.6 | > 350 | > 350 | –
9 | N#C[C@]1(CO)O[C@@H](n2ccc(N)nc2=O)C[C@@H]1O | > 350 | 0.33 | 3.6 | > 350 | 0.0012 | 0.17 | 21 | > 350 | –
10 | C#C[C@]1(CO)O[C@@H](n2ccc(N)nc2=O)[C@H](O)[C@@H]1O | > 350 | > 350 | – | – | – | – | – | – | –
11 | Nc1nc2c(ncn2COCCO)c(=O)[nH]1 [ACYCLOVIR] | – | – | 0.36 | > 350 | – | – | 1.1 | > 350 | –
12 | Cc1cn([C@H]2C[C@H](N=[N+]=[N-])[C@@H](CO)O2)c(=O)[nH]c1=O [ZIDOVUDINE] | – | – | – | – | – | 3.2 | – | – | 0.0041
